Source: ChEMBL document CHEMBL2169822, “Discovery and optimization of 1,3,4-trisubstituted-pyrazolone derivatives as novel, potent, and nonsteroidal farnesoid X receptor (FXR) selective antagonists” (J Med Chem, 2012)
The source made the active and inactive calls. The rule behind the calls is not given here.

Tests used:
[1] = target: T1, Retinoic acid receptor RXR-alpha (Homo sapiens) (UniProt P19793); assay: Antagonist activity at recombinant RXRalpha LBD expressed in HEK293T cells co-expressing GAL4 DBD assessed as inhibition of 9cRA-induced transactivation at 20 uM by luciferase reporter gene assay; type: functional, cell-based; settings: HEK-293T
T1 sequence (whole entry): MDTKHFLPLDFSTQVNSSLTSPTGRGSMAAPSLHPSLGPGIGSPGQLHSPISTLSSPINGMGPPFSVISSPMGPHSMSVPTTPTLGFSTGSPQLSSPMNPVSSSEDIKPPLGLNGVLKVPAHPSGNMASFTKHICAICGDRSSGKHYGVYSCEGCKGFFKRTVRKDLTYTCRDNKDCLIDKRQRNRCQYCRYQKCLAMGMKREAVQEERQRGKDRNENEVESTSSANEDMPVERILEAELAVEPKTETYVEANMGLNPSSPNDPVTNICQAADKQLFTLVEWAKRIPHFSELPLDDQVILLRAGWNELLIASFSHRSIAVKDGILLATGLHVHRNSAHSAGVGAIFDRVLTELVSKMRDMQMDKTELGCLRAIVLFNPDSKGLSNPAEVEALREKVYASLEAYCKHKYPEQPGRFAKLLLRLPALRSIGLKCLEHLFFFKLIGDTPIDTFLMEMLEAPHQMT
Method in brief: (§1)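 One-hybrid assay in HEK293T cells cotransfected with a Gal4 DBD–NR-LBD fusion (RXRα, LXRα, GR, PR, PPARδ or PPARγ) plus UAS-TK-Luc reporter. Compound was 20 μM, given alone or with agonist: 9cRA 0.1 μM (RXRα), TO901317 0.5 μM (LXRα), dexamethasone 50 nM (GR), progesterone 100 nM (PR), GW1516 10 μM (PPARδ), rosiglitazone 10 μM (PPARγ). Luciferase read-out; three independent experiments.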

[2] = target: T2, Bile acid receptor (Homo sapiens) (UniProt Q96RI1); assay: Antagonist activity at human FXR in human HepG2 cells assessed as inhibition of CDCA induced SREBP1c gene expression at 5 to 40 uM after 24 hrs by RT-PCR analysis; type: functional, cell-based
T2 sequence (whole entry): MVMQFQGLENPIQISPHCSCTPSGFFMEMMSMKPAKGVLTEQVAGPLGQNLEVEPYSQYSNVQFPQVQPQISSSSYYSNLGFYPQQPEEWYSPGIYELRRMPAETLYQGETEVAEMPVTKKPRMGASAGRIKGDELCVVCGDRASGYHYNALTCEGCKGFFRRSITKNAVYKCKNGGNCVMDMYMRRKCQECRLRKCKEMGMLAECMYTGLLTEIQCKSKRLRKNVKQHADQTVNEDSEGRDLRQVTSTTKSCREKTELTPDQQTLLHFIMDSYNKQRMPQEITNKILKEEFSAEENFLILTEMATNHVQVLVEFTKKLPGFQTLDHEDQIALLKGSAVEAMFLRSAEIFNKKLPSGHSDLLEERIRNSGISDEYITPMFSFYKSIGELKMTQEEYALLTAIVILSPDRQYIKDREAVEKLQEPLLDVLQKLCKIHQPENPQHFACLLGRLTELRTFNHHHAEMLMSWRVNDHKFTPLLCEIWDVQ
Method in brief: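 HepG2 cells in 6-well plates were treated with varied concentrations of compound, with or without 100 μM CDCA, for 24 h. Total RNA was taken with TRIzol and cDNA made by reverse transcription. Cyp7A1, SHP, BSEP and SREBP1c mRNA were measured by quantitative RT-PCR and normalized to β-actin. Three independent experiments.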

[3] = target: T2, Bile acid receptor (Homo sapiens); assay: Antagonist activity at human FXR in human HepG2 cells assessed as reduction in cholesterol level at 10 uM after 24 hrs; type: functional, cell-based
Method in brief: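 HepG2 cells were serum-starved overnight in FBS-free DMEM, then given DMSO or compound for 24 h in serum-free DMEM. Cells were lysed in RIPA buffer, sonicated on ice and centrifuged at 12000 rpm, 4 °C. Triglyceride and total cholesterol in the cleared lysate were measured by kits, with total protein by BCA. At least three experiments.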

[4] = target: T3, Glucocorticoid receptor (Homo sapiens) (UniProt P04150); assay: Agonist activity at recombinant glucocorticoid receptor LBD expressed in HEK293T cells co-expressing GAL4 DBD at 20 uM by transactivation assay; type: functional, cell-based; settings: HEK-293T; method in brief: as §1
T3 sequence (whole entry): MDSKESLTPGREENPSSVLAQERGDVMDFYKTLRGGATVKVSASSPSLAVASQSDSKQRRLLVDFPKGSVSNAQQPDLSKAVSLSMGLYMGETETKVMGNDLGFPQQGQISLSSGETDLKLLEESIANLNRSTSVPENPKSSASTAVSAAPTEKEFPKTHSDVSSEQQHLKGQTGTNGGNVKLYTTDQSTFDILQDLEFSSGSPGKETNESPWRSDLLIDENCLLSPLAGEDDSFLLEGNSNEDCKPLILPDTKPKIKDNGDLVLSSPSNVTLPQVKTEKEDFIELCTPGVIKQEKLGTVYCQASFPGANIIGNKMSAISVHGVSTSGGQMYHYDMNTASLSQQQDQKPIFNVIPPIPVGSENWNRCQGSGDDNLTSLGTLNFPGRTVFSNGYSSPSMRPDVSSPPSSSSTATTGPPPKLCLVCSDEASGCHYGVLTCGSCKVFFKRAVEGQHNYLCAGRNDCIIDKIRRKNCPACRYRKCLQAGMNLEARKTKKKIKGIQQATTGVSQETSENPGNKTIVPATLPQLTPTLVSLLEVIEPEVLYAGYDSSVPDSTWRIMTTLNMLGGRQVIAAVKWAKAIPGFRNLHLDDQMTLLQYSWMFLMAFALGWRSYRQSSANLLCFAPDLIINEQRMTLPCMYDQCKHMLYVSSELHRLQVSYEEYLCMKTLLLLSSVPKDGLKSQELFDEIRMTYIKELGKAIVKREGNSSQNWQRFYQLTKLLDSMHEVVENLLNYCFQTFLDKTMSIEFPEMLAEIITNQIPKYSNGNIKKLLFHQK

Mus musculus = assay: Reduction of hepatic cholesterol level in cholesterol-fed C57BL/6 mouse at 100 mg/kg, po after 10 days; type: functional; parameters: scale not given: the % may be the effect or the level left
Method in brief: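 Male C57BL/6 mice, 8–12 weeks old, were randomized into five groups of nine. Control mice had ground chow; the other groups had chow with 2% cholesterol. Compound (50 or 100 mg/kg) or reference (100 mg/kg) was suspended in 0.5% CMC-Na and given by oral gavage; control and vehicle mice got 0.5% CMC-Na. Serum and hepatic triglyceride and total cholesterol were measured.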

SMILES: COc1cc(/C=C2\C(=O)N(c3cccc([N+](=O)[O-])c3)N=C2c2ccccc2)ccc1O
- inhibition [1]: inactive
- inhibition [2]: Active
- inhibition [3]: 27.1%
- Activity [4]: inactive
- Activity (Mus musculus): 47.5%
